Experimental data from paper PMC7931646 (The Journal of Experimental Medicine, 2021).
Read-outs that look alike come from different tables or passages of the source.

Tests used:
adenosine A3 = adenosine A3 (Homo sapiens, UniProt P0DMS8); assay: CEREP off-target radioligand binding panel; settings: read-out: inhibition of ligand binding
How it was run: (§1)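 CEREP secondary-pharmacology panel of 55 receptors, transporters and ion channels. Test compound at 10 µM was assessed for inhibition of binding of a radiolabelled reference ligand specific to each target. Result is percent inhibition of ligand binding.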

[1] = Human PK and 50% effective dose projection
[2] = system: Aβ42, Aβ40, Aβ38 in plasma, brain and CSF; assay: 9-d repeat-dose pharmacodynamics in male Sprague-Dawley rats; format: in vivo, rat; settings: 5 mg/kg po daily 9 d, 4 h post dose
How it was run: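 Male Sprague-Dawley rats, n = 14 per dose level, received vehicle (80% PEG 400, 20% water, 0.1% Tween 20) or test compound at 5, 25 or 50 mg/kg orally once daily for 9 d. Sampling was 4 h after the day-9 dose: plasma, brain extracts, and CSF from the cisterna magnum. Aβ38/40/42 were measured by MSD multiplex assay. Results are mean ± SEM, analysed by ANOVA.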

[3] = Liver microsomal stability, human; format: in vitro ADME; settings: liver microsomes
How it was run: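 Test compound at 1 µM was incubated for 30 min with liver microsomes at 1 mg/ml (human, rat or mouse). Result is percent of parent compound remaining.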

[4] = Kinetic aqueous solubility, PBS pH 7.4; format: physicochemical; settings: PBS buffer, pH 7.4, aqueous buffer, kinetic from dmso stock
How it was run: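 Kinetic solubility in PBS at pH 7.4, read by UV/Vis absorbance and reported in micromolar.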

cerebral amyloidosis = assay: Immunohistochemistry of amyloid deposition; format: in vivo, mouse; settings: 25 mg/kg/d, 3 mo
How it was run: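 Female PSAPP mice began treatment at 90 or 180 d of age with vehicle (PEG 400/water/Tween 20) or test compound 25 mg/kg/d by oral gavage for 3 mo. Cerebral amyloid deposition in cortex and hippocampus was assessed by immunohistochemistry with anti-Aβ mAb 3D6, alongside Iba1 staining for microgliosis.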

MDR1-MDCK permeability = format: in vitro ADME; settings: dog
How it was run: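 Transport across MDR1-MDCK cell monolayers. Apparent permeability was measured in the apical-to-basolateral direction (× 10−6 cm/s). Efflux ratio was calculated as Papp B-A / Papp A-B.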

[5] = GLP in vitro micronucleus evaluation; format: cell-based; settings: data not shown
hERG channel = hERG channel (Homo sapiens, UniProt Q12809); assay: Patch-Xpress patch-clamp hERG assay in HEK-293 cells; format: cell-based
hERG channel, sequence (Q12809 whole entry): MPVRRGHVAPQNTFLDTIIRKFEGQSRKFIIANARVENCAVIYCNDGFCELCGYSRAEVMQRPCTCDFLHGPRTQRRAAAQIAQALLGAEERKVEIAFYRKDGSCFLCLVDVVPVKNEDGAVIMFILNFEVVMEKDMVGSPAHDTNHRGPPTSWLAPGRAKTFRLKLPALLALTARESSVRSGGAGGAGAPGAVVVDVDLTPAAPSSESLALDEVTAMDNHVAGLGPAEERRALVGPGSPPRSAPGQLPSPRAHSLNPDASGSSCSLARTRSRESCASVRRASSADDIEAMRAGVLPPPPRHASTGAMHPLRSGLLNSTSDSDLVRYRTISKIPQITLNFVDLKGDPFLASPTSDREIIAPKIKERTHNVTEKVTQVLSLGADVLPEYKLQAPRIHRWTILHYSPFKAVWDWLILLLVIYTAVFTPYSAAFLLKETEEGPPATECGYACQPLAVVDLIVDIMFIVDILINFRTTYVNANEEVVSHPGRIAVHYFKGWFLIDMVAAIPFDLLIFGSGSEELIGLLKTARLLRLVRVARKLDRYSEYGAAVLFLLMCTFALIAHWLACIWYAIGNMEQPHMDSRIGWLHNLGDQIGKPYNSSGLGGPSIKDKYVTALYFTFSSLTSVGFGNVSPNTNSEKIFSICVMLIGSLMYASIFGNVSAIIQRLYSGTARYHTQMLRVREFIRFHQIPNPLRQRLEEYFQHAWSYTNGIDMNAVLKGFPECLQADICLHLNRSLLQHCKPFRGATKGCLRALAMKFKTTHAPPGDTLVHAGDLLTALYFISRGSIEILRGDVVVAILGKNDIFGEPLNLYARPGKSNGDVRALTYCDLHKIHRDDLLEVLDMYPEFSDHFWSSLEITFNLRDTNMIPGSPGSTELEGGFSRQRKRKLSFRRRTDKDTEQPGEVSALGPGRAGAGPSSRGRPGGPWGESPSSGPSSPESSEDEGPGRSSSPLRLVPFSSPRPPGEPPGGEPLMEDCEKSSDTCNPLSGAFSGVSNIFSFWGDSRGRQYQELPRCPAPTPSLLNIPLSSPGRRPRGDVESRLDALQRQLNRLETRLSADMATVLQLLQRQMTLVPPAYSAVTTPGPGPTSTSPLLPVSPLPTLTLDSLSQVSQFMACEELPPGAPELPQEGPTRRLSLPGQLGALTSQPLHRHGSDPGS

[6] = GLP cardiopulmonary safety pharmacology study in NHPs; format: in vivo, NHP; settings: NHPs, 10, 30 and 60 mg/kg
[7] = system: S. typhimurium strains TA1535, TA1537, TA98, TA100 and E. coli strain WP2 (uvrA); assay: GLP Salmonella–Escherichia coli/microsome plate incorporation; format: cell-based, Salmonella typhimurium; settings: two S. typhimurium strains (T98 and T100), only with Aroclor-induced rat liver S9
How it was run: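 GLP plate-incorporation mutagenicity test using S. typhimurium TA1535, TA1537, TA98 and TA100 and E. coli WP2 (uvrA). Each strain was run with and without a metabolic activation mix of Aroclor 1254–induced rat liver microsomes (S9). Read-out is revertant bacterial growth.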

[8] = system: Pig-a mutant RBCs and RETs; assay: GLP 28-d in vivo Pig-a gene mutation study in rats; design: species or system rat; settings: 28 d, 6, 20, 60 mg/kg/d (males), 3, 10, 30 mg/kg/d (females)
How it was run: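 GLP study in male and female Sprague-Dawley rats, n = 5 per dose per sex. Test compound in 15% Labrasol:85% water was given by oral gavage for 28 d at 0, 6, 20 or 60 mg/kg/d (males) or 0, 3, 10 or 30 mg/kg/d (females). Peripheral blood was then analysed by flow cytometry for % reticulocytes, mutant-phenotype RBC frequency and mutant-phenotype RET frequency.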

μ opioid receptors = μ opioid receptors (Homo sapiens, UniProt P35372); assay: CEREP off-target radioligand binding panel; settings: read-out: inhibition of ligand binding
μ opioid receptors, sequence (P35372 whole entry): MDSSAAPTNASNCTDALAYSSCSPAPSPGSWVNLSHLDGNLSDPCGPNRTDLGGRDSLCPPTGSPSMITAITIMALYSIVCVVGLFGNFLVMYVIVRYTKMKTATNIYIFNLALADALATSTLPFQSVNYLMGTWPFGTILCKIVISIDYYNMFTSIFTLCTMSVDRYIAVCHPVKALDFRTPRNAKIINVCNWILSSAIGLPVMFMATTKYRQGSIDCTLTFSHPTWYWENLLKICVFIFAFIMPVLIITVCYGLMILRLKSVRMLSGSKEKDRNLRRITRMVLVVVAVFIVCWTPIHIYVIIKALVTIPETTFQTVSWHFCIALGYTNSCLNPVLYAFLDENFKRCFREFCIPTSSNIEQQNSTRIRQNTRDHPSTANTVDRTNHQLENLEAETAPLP
How it was run: as §1

CYP450 2C19 = CYP450 2C19 (Homo sapiens, UniProt P33261); assay: CYP450 inhibition, recombinant isoform; format: in vitro ADME
CYP450 2C19, sequence (P33261 whole entry, canonical isoform): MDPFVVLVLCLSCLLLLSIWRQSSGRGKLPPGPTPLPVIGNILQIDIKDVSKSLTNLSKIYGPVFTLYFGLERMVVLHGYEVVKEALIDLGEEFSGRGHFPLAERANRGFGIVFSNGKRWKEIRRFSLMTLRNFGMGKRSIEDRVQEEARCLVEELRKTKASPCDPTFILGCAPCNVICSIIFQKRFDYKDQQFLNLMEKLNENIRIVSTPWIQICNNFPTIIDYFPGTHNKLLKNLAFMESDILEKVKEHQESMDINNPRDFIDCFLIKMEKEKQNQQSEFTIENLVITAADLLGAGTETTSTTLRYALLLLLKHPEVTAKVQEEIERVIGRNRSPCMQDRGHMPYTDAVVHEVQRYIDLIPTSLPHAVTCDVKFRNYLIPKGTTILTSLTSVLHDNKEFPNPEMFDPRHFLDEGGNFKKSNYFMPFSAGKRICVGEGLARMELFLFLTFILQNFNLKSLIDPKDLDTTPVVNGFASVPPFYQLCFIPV
How it was run: (§2)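 Recombinant human CYP450 isoforms were incubated with isoform-specific probe substrates; for CYP3A4 these were midazolam and testosterone. Inhibition was quantified by LC-MS/MS analysis of probe-substrate turnover.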

CYP450 3A4 = CYP450 3A4 (Homo sapiens, UniProt P08684); assay: CYP450 inhibition, recombinant isoform; format: in vitro ADME
CYP450 3A4, sequence (P08684 whole entry, canonical isoform): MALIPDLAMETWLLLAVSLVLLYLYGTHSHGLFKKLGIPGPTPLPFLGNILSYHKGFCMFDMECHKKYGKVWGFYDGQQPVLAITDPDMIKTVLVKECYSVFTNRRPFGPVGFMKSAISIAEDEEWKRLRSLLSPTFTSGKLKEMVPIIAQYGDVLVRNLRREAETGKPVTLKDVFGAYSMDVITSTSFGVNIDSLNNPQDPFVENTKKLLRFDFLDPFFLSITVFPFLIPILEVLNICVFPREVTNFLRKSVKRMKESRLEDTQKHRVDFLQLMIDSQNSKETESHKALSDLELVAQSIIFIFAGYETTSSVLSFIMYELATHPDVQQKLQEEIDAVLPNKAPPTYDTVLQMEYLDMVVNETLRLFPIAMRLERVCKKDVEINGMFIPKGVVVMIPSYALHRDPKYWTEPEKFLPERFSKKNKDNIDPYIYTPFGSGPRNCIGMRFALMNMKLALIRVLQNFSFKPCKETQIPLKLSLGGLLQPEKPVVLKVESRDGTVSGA
How it was run: as §2

sodium channel (Site 2) = assay: CEREP off-target radioligand binding panel; settings: 10 µM
How it was run: as §1

[9] = GLP 28-d repeat-dose toxicity and in vivo micronucleus study in rats; design: species or system rat
[10] = Estimation of effective AUC and unbound Ceffective in rodents
NK3 = NK3 (Homo sapiens, UniProt P29371); assay: CEREP off-target radioligand binding panel; settings: read-out: inhibition of ligand binding
NK3, sequence (P29371 whole entry): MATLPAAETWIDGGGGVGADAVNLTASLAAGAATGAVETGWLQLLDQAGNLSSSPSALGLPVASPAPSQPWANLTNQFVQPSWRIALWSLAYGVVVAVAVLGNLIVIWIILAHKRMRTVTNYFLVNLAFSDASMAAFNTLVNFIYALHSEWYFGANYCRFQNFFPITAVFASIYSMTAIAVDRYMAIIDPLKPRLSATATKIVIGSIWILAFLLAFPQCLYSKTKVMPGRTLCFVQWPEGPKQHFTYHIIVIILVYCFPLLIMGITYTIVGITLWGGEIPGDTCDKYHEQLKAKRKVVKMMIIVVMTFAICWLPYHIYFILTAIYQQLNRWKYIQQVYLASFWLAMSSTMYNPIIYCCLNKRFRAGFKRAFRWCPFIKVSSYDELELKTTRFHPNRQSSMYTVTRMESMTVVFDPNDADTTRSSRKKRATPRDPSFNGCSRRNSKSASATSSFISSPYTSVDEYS
How it was run: as §1

adenosine A3, sequence (P0DMS8 whole entry): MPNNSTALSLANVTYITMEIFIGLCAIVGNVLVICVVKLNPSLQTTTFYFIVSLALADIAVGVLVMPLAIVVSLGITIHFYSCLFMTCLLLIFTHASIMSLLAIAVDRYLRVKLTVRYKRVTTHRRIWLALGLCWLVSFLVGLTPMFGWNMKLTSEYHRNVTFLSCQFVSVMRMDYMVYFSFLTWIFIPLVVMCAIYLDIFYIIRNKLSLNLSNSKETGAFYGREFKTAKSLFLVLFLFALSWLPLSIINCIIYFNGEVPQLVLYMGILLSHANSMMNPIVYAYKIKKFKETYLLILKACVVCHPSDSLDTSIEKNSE

## COc1nc(-c2cc(C)c(N[C@@H](C)c3cc(F)cc(F)c3)nn2)ccc1-n1cnc(C)c1 [Compound 2, (S)-N-(1-(3,5-difluorophenyl)ethyl)-6-(6-methoxy-5-(4-methyl-1H-imidazol-1-yl)pyridin-2-yl)-4-methylpyridazin-3-amine]
Adenosine A3
  inhibition at 10 µM: > 50%
[1]
  fabs in humans (expected): ~90%
[1]; allometric scaling from mouse, rat, NHP
  predicted human CL: ~0.3 L/h/kg
[1]; human, plasma
  AUC: 4.32 µg·h/mL
[2]
  Brain % Aβ42 ∆ vs vehicle (↓ reduction): 54%
  Brain %Aβ40 ∆ vs vehicle (↓ reduction): 29%
  CSF % Aβ42 ∆ vs vehicle (↓ reduction): 41%
  CSF %Aβ40 ∆ vs vehicle (↓ reduction): 29%
  Plasma % Aβ40 ∆ vs vehicle (↓ reduction): 57%
  Plasma % Aβ42 ∆ vs vehicle (↓ reduction): 78%
[3]
  remaining at 0.5 h, 1 µM: 71%
[4]
  solubility kinetic: < 1.3 µM
Cerebral amyloidosis; 6-mo-old PSAPP mice (prophylactic group), P < 0.01
  attenuation of cerebral amyloidosis (mAb 3D6), cortex and hippocampus: greater than twofold
Cerebral amyloidosis; 9-mo-old PSAPP mice (disease-modifying group), P < 0.03
  cerebral amyloidosis (mAb 3D6), cortex and hippocampus, vs vehicle: statistically significant decrease
MDR1-MDCK permeability
  Papp A→B: 233 nm/s
[5]
  GLP in vitro micronucleus evaluation: negative
hERG channel
  IC50: 7.3 µM
  safety margin between Aβ42 IC50 and hERG IC20: > 100 fold
hERG channel; human, HEK-293 cells expressing hERG
  IC20: 1.3 µM
[6]
  effect on electrocardiogram parameters, including corrected QT interval: no significant effect
[7]
  GLP Ames bacterial mutagenicity result: positive
[8]
  in vivo mutagenicity (Pig-a mutant RBCs and RETs): negative
μ opioid receptors
  inhibition at 10 µM: > 50%
CYP450 2C19
  IC50: 12 µM
CYP450 3A4
  IC50: 9.4 µM
CYP450 3A4; CYP450 IC50 3A4 (m), probe substrate midazolam
  IC50: 42 µM
Sodium channel (Site 2)
  inhibition of ligand binding: Greater than 50%
[9]; AUC at rat NOAEL vs predicted human AUC at 100 mg
  safety margin based on comparison of systemic exposures: more than 130 fold
[9]; male, rat, in vivo, 60 mg/kg
  AUC: 586 µg·h/mL
[9]; rat, in vivo
  NOAEL at 28 d: 60 mg/kg
[9]; rats, data not shown
  GLP 28-d repeat-dose toxicity and in vivo micronucleus study: negative
[10]; plasma unbound fraction 0.1%
  unbound average Ceffective: ~0.58 ng/mL
[10]; plasma unbound fraction 1.0%
  unbound average Ceffective: 5.8 ng/mL
[10]; rat, plasma
  AUC: 13.8 µg·h/mL
NK3
  inhibition at 10 µM: > 50%
